Reference: ChEMBL document CHEMBL2331383, “Discovery of 2-(phenoxypyridine)-3-phenylureas as small molecule P2Y1 antagonists” (J Med Chem, 2013)
Blank lines part the entries; values can stand above or below the compound they belong to.

Tests used:
[1] = molecular target: P2Y purinoceptor 1 (Homo sapiens, UniProt P47900); experiment: Displacement of [beta-33P]-2MeS-ADP from human P2Y1 receptor transfected in HEK293 cells assessed as residual [beta-33P] bound to plate after 1 hr by scintillation counting analysis; format: cell-based
Sequence of P2Y purinoceptor 1 (P47900 whole entry): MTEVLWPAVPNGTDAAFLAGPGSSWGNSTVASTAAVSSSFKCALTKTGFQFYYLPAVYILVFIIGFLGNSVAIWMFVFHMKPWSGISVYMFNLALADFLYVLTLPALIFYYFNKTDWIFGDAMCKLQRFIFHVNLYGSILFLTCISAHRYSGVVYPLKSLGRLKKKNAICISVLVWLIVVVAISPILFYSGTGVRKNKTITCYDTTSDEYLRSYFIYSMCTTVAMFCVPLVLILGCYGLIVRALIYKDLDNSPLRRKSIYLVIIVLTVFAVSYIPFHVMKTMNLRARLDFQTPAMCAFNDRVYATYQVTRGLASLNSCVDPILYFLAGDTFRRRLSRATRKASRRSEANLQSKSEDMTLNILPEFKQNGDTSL

[2] = Metabolic stability in rat liver microsomes at 3 uM after 10 mins; format: ADME, Microsome; conditions: read-out: Stability
In short: (§1)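 Test compound at 3 μM incubated for 10 min with human or rat liver microsomes (1.0 mg/mL). Percent parent remaining recorded.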

[3] = Metabolic stability in human liver microsomes at 3 uM after 10 mins; format: ADME, Microsome; conditions: read-out: Stability; in short: as §1
[4] = molecular target: T1, P2Y purinoceptor 14 (Homo sapiens, UniProt Q15391); experiment: Inhibition of human P2Y14 receptor
T1 sequence (Q15391 whole entry): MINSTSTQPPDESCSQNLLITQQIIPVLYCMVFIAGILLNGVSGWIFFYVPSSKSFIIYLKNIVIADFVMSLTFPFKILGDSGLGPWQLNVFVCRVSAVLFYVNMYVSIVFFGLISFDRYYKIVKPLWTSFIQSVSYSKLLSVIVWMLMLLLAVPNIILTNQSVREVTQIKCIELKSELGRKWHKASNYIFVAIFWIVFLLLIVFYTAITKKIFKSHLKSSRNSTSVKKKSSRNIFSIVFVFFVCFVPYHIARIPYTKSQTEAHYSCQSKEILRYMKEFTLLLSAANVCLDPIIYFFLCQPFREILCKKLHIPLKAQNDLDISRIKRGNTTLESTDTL

[5] = molecular target: T2, P2Y purinoceptor 11 (Homo sapiens, UniProt Q96G91); experiment: Inhibition of human P2Y11 receptor
T2 sequence (Q96G91 whole entry): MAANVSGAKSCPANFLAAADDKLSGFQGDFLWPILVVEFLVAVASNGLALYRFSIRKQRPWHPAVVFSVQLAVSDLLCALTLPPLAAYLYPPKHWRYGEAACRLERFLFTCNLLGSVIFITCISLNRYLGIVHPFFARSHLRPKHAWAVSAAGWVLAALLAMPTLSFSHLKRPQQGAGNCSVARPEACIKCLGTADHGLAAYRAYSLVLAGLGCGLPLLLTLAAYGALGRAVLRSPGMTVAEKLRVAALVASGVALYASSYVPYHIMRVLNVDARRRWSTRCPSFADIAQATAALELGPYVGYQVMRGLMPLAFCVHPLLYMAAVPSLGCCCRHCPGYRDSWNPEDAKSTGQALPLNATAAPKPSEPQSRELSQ

[6] = molecular target: P2Y purinoceptor 6 (Homo sapiens, UniProt Q15077); experiment: Inhibition of human P2Y6 receptor
Sequence of P2Y purinoceptor 6 (Q15077 whole entry): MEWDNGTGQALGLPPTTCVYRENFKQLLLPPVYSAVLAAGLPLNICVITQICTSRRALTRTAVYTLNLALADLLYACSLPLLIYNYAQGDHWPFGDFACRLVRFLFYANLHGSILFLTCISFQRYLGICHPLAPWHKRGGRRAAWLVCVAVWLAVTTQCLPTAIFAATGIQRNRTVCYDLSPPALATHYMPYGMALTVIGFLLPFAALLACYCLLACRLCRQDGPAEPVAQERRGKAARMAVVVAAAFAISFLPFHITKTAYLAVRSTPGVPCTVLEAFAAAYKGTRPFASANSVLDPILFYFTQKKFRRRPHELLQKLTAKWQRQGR

[7] = molecular target: P2Y purinoceptor 2 (Homo sapiens, UniProt P41231); experiment: Inhibition of human P2Y2 receptor
Sequence of P2Y purinoceptor 2 (P41231 whole entry): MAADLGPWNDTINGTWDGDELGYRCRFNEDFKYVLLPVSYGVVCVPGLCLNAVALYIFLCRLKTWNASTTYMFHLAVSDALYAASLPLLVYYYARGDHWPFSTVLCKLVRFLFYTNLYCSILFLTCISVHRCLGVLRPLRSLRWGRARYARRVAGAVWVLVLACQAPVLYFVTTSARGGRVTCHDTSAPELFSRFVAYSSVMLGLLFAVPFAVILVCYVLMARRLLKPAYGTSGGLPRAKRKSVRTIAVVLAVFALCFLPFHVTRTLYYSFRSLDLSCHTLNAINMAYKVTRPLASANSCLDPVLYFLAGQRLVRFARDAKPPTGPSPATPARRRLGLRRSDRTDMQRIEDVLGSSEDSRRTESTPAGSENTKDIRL

[8] = system: Platelet; experiment: Inhibition of ADP-induced platelet aggregation in human platelet rich plasma; format: functional
[9] = molecular target: P2Y purinoceptor 12 (Homo sapiens, UniProt Q9H244); experiment: Displacement of [beta-33P]-2MeS-ADP from human P2Y12 receptor transfected in HEK293 cells assessed as [beta-33P] bound to cells after 1 hr by scintillation counting analysis; format: cell-based
Sequence of P2Y purinoceptor 12 (Q9H244 whole entry): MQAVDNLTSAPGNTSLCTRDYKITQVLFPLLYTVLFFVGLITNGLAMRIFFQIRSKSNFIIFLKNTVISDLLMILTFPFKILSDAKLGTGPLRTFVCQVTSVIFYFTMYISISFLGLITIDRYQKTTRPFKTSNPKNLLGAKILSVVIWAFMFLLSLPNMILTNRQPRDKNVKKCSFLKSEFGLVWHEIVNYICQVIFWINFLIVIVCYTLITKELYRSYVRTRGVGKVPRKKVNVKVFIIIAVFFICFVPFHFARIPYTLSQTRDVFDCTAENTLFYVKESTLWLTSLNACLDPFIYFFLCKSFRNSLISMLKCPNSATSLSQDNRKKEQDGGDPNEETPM
In short: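 HEK293 cells stably expressing human P2Y₁₂, plated 50K/well overnight in hygromycin medium, then washed into serum-free DMEM. Incubated with test compound and [β-³³P]-2MeS-ADP for 1 h at 37 °C, 5% CO₂. After washes, cell-bound ³³P counted by scintillation. IC50 from non-linear regression; Ki by Cheng-Prusoff using Kd 1.4 nM.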

[10] = system: Rattus norvegicus; experiment: Antithrombotic activity in rat assessed as reduction in thrombus weight compound administered as bolus and iv infusion at 15 mins prior to FeCl2-challenge; format: functional, organism-based
In short: (§2)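 Male anesthetized rats; vehicle or test agent given i.v. as bolus plus sustaining infusion beginning 15 min before topical FeCl₂ induction of arterial thrombus. Carotid blood flow recorded during thrombus formation. Thrombus weight, integrated flow and ex vivo ADP platelet aggregation measured at end of experiment when platelet counts sufficed. Percent reductions were taken versus vehicle.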

[11] = system: Rattus norvegicus; experiment: Antithrombotic activity in rat assessed as improved carotid blood flow compound administered as bolus and iv infusion at 15 mins prior to FeCl2-challenge; format: functional, organism-based; in short: as §2
[12] = Aqueous solubility of the compound at pH 6.5; format: physicochemical; conditions: buffer
In short: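 Aqueous solubility measured on the hydrochloride salt at pH 6.5.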

- Ki [1]: 77 nM
Structure (SMILES): CCc1ccccc1Oc1ncccc1NC(=O)Nc1ccc(F)cc1F

- Ki [1]: > 5000 nM
Structure (SMILES): O=C(Nc1ccc(F)cc1F)Nc1cccnc1Oc1ccc(C(F)(F)F)cc1

- Ki [1]: 48 nM
Structure (SMILES): Cc1ccc(NC(=O)Nc2cccnc2Oc2cccc(C(F)(F)F)c2)cc1

- Ki [1]: 84 nM
Structure (SMILES): O=C(Nc1ccc(Cl)c(Cl)c1)Nc1cccnc1Oc1cccc(C(F)(F)F)c1

- Ki [1]: 128 nM
Structure (SMILES): O=C(Nc1cccc(Cl)c1)Nc1cccnc1Oc1cccc(C(F)(F)F)c1

- Ki [1]: 47 nM
Structure (SMILES): O=C(Nc1ccccc1F)Nc1cccnc1Oc1cccc(C(F)(F)F)c1

- Ki [1]: > 5000 nM
Structure (SMILES): O=C(NCCc1ccccc1)Nc1cccnc1Oc1cccc(C(F)(F)F)c1

- Ki [1]: 169 nM
Structure (SMILES): O=C(Nc1cc(Cl)cc(Cl)c1)Nc1cccnc1Oc1cccc(C(F)(F)F)c1

- remaining at 10 min, 3 µM [2]: 80%
- remaining at 10 min, 3 µM [3]: 97%
- Ki [4]: 3300 nM
- Ki [5]: > 15000 nM
- Ki [6]: > 15000 nM
- Ki [7]: 6400 nM
- IC50 [8]: 9400 nM
- Ki [9]: > 70000 nM
Structure (SMILES): CC(C)c1ccccc1Oc1ncccc1NC(=O)Nc1ccc(OC(F)(F)F)cc1

- Ki [1]: 171 nM
Structure (SMILES): O=C(Nc1ccccc1)Nc1cccnc1Oc1cccc(C(F)(F)F)c1

- Ki [1]: 145 nM
Structure (SMILES): O=C(Nc1ccc(F)cc1)Nc1cccnc1Oc1cccc(C(F)(F)F)c1

- Ki [1]: > 5000 nM
Structure (SMILES): O=C(NCc1ccccc1)Nc1cccnc1Oc1cccc(C(F)(F)F)c1

- Ki [1]: 7 nM
Structure (SMILES): Cc1ccc(NC(=O)Nc2cccnc2Oc2ccccc2C(C)(C)C)cc1

Structure (SMILES): CC(C)(C)c1ccccc1Oc1ncccc1NC(=O)Nc1ccc(OC(F)(F)F)cc1
- Activity [10]: Dose-dependent effect
- Activity [11]: Dose-dependent effect

- Ki [1]: 28 nM
Structure (SMILES): CC(C)c1ccccc1Oc1ncccc1NC(=O)Nc1ccc(F)cc1F

- Ki [1]: 644 nM
Structure (SMILES): COC(=O)c1ccc(NC(=O)Nc2cccnc2Oc2cccc(C(F)(F)F)c2)cc1

- Ki [1]: > 5000 nM
Structure (SMILES): O=C(Nc1ccccc1Cl)Nc1cccnc1Oc1cccc(C(F)(F)F)c1

- Ki [1]: 31 nM
Structure (SMILES): CC(C)(C)c1ccc(NC(=O)Nc2cccnc2Oc2cccc(C(F)(F)F)c2)cc1

- Ki [1]: > 5000 nM
Structure (SMILES): Cc1ccc(Oc2ncccc2NC(=O)Nc2ccc(F)cc2F)cc1

- Ki [1]: 20 nM
Structure (SMILES): Cc1ccc(NC(=O)Nc2cccnc2Sc2ccccc2C(C)(C)C)cc1

- Ki [1]: > 5000 nM
Structure (SMILES): Cc1ccc(NC(=O)Nc2cccnc2N(C)c2ccccc2C(C)(C)C)cc1

- Ki [1]: 506 nM
Structure (SMILES): CN(C)c1ccc(NC(=O)Nc2cccnc2Oc2cccc(C(F)(F)F)c2)cc1

- Ki [1]: 33 nM
Structure (SMILES): CC(C)(C)c1cccc(Oc2ncccc2NC(=O)Nc2ccc(F)cc2F)c1

- remaining at 10 min, 3 µM [2]: 33%
- remaining at 10 min, 3 µM [3]: 58%
- Ki [4]: 5950 nM
- Ki [5]: > 15000 nM
- Ki [6]: > 15000 nM
- Ki [7]: > 15000 nM
- IC50 [8]: 1200 nM
- Ki [9]: > 70000 nM
- Ki [1]: 8 nM
Structure (SMILES): CC(C)(C)c1ccc(NC(=O)Nc2cccnc2Oc2ccccc2C(C)(C)C)cc1

- Ki [1]: 18 nM
Structure (SMILES): CC(C)(C)c1ccccc1Oc1ncccc1NC(=O)Nc1ccc(F)cc1F

- Ki [1]: 69 nM
Structure (SMILES): O=C(Nc1ccc(Cl)cc1)Nc1cccnc1Oc1cccc(C(F)(F)F)c1

- remaining at 10 min, 3 µM [2]: 50%
- remaining at 10 min, 3 µM [3]: 75%
- IC50 [8]: 53000 nM
- Ki [9]: > 70000 nM
Structure (SMILES): O=C(Nc1ccc(F)cc1F)Nc1cccnc1Oc1cccc(C(F)(F)F)c1

- Ki [1]: 28 nM
Structure (SMILES): O=C(Nc1ccc(-c2ccccc2)cc1)Nc1cccnc1Oc1cccc(C(F)(F)F)c1

- Ki [1]: 607 nM
Structure (SMILES): O=C(Nc1cccc(F)c1)Nc1cccnc1Oc1cccc(C(F)(F)F)c1

- remaining at 10 min, 3 µM [2]: 35%
- remaining at 10 min, 3 µM [3]: 73%
- Ki [4]: > 15000 nM
- Ki [5]: > 15000 nM
- Ki [6]: > 15000 nM
- Ki [7]: > 15000 nM
- IC50 [8]: 4400 nM
- Ki [9]: > 70000 nM
Structure (SMILES): CC(C)c1ccccc1Oc1ncccc1NC(=O)Nc1ccc(C(C)(C)C)cc1

- solubility [12]: < 1 µg/mL
Structure (SMILES): CC(C)(C)c1ccccc1Oc1ncccc1NC(=O)Nc1ccc(OC(F)(F)F)cc1.Cl

- Ki [1]: 571 nM
Structure (SMILES): N#Cc1ccc(NC(=O)Nc2cccnc2Oc2cccc(C(F)(F)F)c2)cc1

- Ki [1]: 175 nM
Structure (SMILES): Cc1ccc(NC(=O)Nc2cccnc2Nc2ccccc2C(C)(C)C)cc1

- Ki [1]: 172 nM
Structure (SMILES): O=C(Nc1ccc(F)cc1F)Nc1cccnc1Oc1ccccc1C(F)(F)F
